According to ChEMBL document CHEMBL3227962, “Synthesis of hydroxy- and amino-substituted benzohydroxamic acids: inhibition of ribonucleotide reductase and antitumor activity” (J Med Chem, 1979):

How the values were obtained:
L1210 [1] = assay: Antitumor activity against mouse L1210 cells allografted in C6D2F1 mouse at 125 mg/kg, ip for 8 days starting from day 1 of challenge relative to control; format: functional; conditions: route intraperitoneal
L1210 [2] = assay: Antitumor activity against mouse L1210 cells allografted in C6D2F1 mouse at 320 mg/kg, ip for 8 days starting from day 1 of challenge relative to control; format: functional; conditions: route intraperitoneal
L1210 [3] = assay: Antitumor activity against mouse L1210 cells allografted in C6D2F1 mouse at 63 mg/kg, ip for 8 days starting from day 1 of challenge relative to control; format: functional; conditions: route intraperitoneal
Rattus norvegicus [4] = organism: Rattus norvegicus; assay: Inhibition of ribonucleotide reductase purified from rat Novikoff hepatoma assessed as inhibition of [3H]CDP to [3H]dCDP conversion after 40 mins
Summary of the method: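 Ribonucleotide reductase was partially purified from Novikoff hepatoma. The 0.34 mL mix held 3 µCi [3H]CDP (14–19 Ci/mmol), 3.3 mM ATP, 5.9 mM MgCl2, 8.8 mM Hepes pH 7.5, 15 mM DTT and 0.4–1.3 mg enzyme protein, incubated 40 min at 30 °C. Vehicle was water, ≤1% ethanol or 2% DMSO. Each inhibitor was tested at ≥3 concentrations, with actives repeated. ID50 was read from graphs.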

L1210 [5] = assay: Antitumor activity against mouse L1210 cells allografted in C6D2F1 mouse at 300 mg/kg, ip for 8 days starting from day 1 of challenge relative to control; format: functional; conditions: route intraperitoneal
L1210 [6] = assay: Antitumor activity against mouse L1210 cells allografted in C6D2F1 mouse at 200 mg/kg, ip for 8 days starting from day 1 of challenge relative to control; format: functional; conditions: route intraperitoneal
L1210 [7] = assay: Antitumor activity against ip dosed mouse L1210 cells allografted in C6D2F1 mouse assessed as dose to achieve maximum life span administered for 8 days starting from day 1 of challenge; format: functional
Summary of the method: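 L1210 leukemia propagated in DBA/2 mice; diluted ascitic fluid (0.10 mL, 10^5 cells) injected ip into female C6D2F1 mice (~20 g) on day 0. Compounds given ip once daily for 8 days from day 1, generally three doses in the 100–1000 mg/kg range, 8 mice per dose; other doses per toxicity. Read-out: life span as T/C %.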

L1210 [8] = assay: Antitumor activity against mouse L1210 cells allografted in C6D2F1 mouse at 75 mg/kg, ip for 8 days starting from day 1 of challenge relative to control; format: functional; conditions: route intraperitoneal
Rattus norvegicus [9] = organism: Rattus norvegicus; assay: Ratio of hydroxyurea ID50 to compound ID50 for ribonucleotide reductase purified from rat Novikoff hepatoma assessed as inhibition of [3H]CDP to [3H]dCDP conversion after 40 mins
L1210 [10] = assay: Antitumor activity against mouse L1210 cells allografted in C6D2F1 mouse at 100 to 1000 mg/kg, ip for 8 days starting from day 1 of challenge relative to control; conditions: dose mg/kg 100-1000; route intraperitoneal
L1210 [11] = assay: Antitumor activity against mouse L1210 cells allografted in C6D2F1 mouse at 500 mg/kg, ip for 8 days starting from day 1 of challenge relative to control; format: functional; conditions: route intraperitoneal
L1210 [12] = assay: Antitumor activity against mouse L1210 cells allografted in C6D2F1 mouse at 700 mg/kg, ip for 8 days starting from day 1 of challenge relative to control; format: functional; conditions: route intraperitoneal
L1210 [13] = assay: Antitumor activity against mouse L1210 cells allografted in C6D2F1 mouse at 600 mg/kg, ip for 8 days starting from day 1 of challenge relative to control; format: functional; conditions: route intraperitoneal
L1210 [14] = assay: Antitumor activity against mouse L1210 cells allografted in C6D2F1 mouse at 1000 mg/kg, ip for 8 days starting from day 1 of challenge relative to control; format: functional; conditions: route intraperitoneal
Mus musculus [15] = assay: Toxicity in mouse L1210 cells allografted C6D2F1 mouse at 800 mg/kg, ip for 8 days measured on day 2; format: organism-based; set-up: dose 800 mg/kg, route intraperitoneal; conditions: in vivo, 192 h
L1210 [16] = assay: Antitumor activity against mouse L1210 cells allografted in C6D2F1 mouse at 800 mg/kg, ip for 8 days starting from day 1 of challenge relative to control; format: functional; conditions: route intraperitoneal
L1210 [17] = assay: Antitumor activity against mouse L1210 cells allografted in C6D2F1 mouse at 100 mg/kg, ip for 8 days starting from day 1 of challenge relative to control; format: functional; conditions: route intraperitoneal
L1210 [18] = assay: Antitumor activity against mouse L1210 cells allografted in C6D2F1 mouse at 400 mg/kg, ip for 8 days starting from day 1 of challenge relative to control; format: functional; conditions: route intraperitoneal
L1210 [19] = assay: Antitumor activity against mouse L1210 cells allografted in C6D2F1 mouse at 139 mg/kg, ip bid at interval of 7 hrs between each dosing for 8 days starting from day 1 of challenge relative to control; format: functional; conditions: route intraperitoneal
Summary of the method: (§1)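 Mice were female C6D2F1 of about 20 g, inoculated ip on day 0 with 10^5 L1210 ascites cells grown in DBA/2 mice. Drug was given ip twice daily at 139 mg/kg per dose for 8 days, varying the interval between the two daily injections. Read-out is the T/C % of life span.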

L1210 [20] = assay: Antitumor activity against mouse L1210 cells allografted in C6D2F1 mouse at 139 mg/kg, ip bid at interval of 5 hrs between each dosing for 8 days starting from day 1 of challenge relative to control; format: functional; conditions: route intraperitoneal; summary of the method: as §1
L1210 [21] = assay: Antitumor activity against mouse L1210 cells allografted in C6D2F1 mouse at 139 mg/kg, ip bid at interval of 3 hrs between each dosing for 8 days starting from day 1 of challenge relative to control; format: functional; conditions: route intraperitoneal; summary of the method: as §1
L1210 [22] = assay: Antitumor activity against mouse L1210 cells allografted in C6D2F1 mouse at 139 mg/kg, ip bid at interval of 1 hr between each dosing for 8 days starting from day 1 of challenge relative to control; format: functional; conditions: route intraperitoneal; summary of the method: as §1
Mus musculus [23] = assay: Toxicity in mouse L1210 cells allografted C6D2F1 mouse at 500 mg/kg, ip for 8 days measured on day 3; format: organism-based; set-up: dose 500 mg/kg, route intraperitoneal; conditions: in vivo, 192 h
L1210 [24] = assay: Antitumor activity against mouse L1210 cells allografted in C6D2F1 mouse at 450 mg/kg, ip for 8 days starting from day 1 of challenge relative to control; format: functional; conditions: route intraperitoneal

Row | Compound | ID50 (Rattus norvegicus [4]) | Activity (L1210 [7]) | T/C (L1210 [10]) | further results
1 | O=C(NO)c1ccc(O)c(O)c1O | 3.5 µM | 125 mg/kg | 130% | T/C (L1210 [1]): 130%; T/C (L1210 [2]): 46%; T/C (L1210 [3]): 111%; T/C (L1210 [5]): 92%; T/C (L1210 [6]): 108%; T/C (L1210 [8]): 109%; Ratio (Rattus norvegicus [9]): 140
2 | O=C(NO)c1ccccc1 [BENZOHYDROXAMATE] | 400 µM | 500 mg/kg | 144% | 
3 | O=C(NO)c1c(O)cccc1O | 100 µM |  |  | 
4 | O=C(NO)c1cc(O)ccc1O | 200 µM | 300 mg/kg | 130% | 
5 | O=C(NO)c1ccc(O)cc1 | 250 µM | 400 mg/kg | 124% | 
6 | O=C(NO)c1cccc(O)c1 | 350 µM | 500 mg/kg | 177% | T/C (L1210 [11]): 177%; T/C (L1210 [12]): 148%; T/C (L1210 [6]): 123%; T/C (L1210 [13]): 156%; T/C (L1210 [14]): 68%
7 | O=C(NO)c1ccc(O)c(O)c1 | 30 µM | 600 mg/kg | 203% | Activity (Mus musculus [15]): Toxic; T/C (L1210 [16]): 28%; T/C (L1210 [11]): 184%; T/C (L1210 [17]): 125%; T/C (L1210 [18]): 154%; T/C (L1210 [5]): 156%; T/C (L1210 [13]): 203%
8 | Nc1ccccc1C(=O)NO | 120 µM | 500 mg/kg | 150% | 
9 | O=C(NO)c1ccccc1O [SALICYLHYDROXAMIC ACID] | 150 µM | 500 mg/kg | 147% | 
10 | O=C(NO)c1cc(O)c(O)c(O)c1 | 10 µM | 400 mg/kg | 153% | T/C (L1210 [16]): 56%; T/C (L1210 [19]): 172%; T/C (L1210 [17]): 125%; T/C (L1210 [20]): 189%; T/C (L1210 [18]): 153%; T/C (L1210 [21]): 168%; T/C (L1210 [22]): 151%; T/C (L1210 [6]): 147%
11 | Nc1cccc(C(=O)NO)c1 | 350 µM | 500 mg/kg | 110% | 
12 | O=C(NO)c1cc(O)cc(O)c1 | 400 µM | 1000 mg/kg | 152% | 
13 | Nc1ccc(C(=O)NO)cc1 | 150 µM | 500 mg/kg | 162% | 
14 | Nc1ccc(C(=O)NO)cc1N | 40 µM | 300 mg/kg | 140% | 
15 | O=C(NO)c1cccc(O)c1O | 8 µM | 200 mg/kg | 136% | T/C (L1210 [11]): 100%; Activity (Mus musculus [23]): Toxic; T/C (L1210 [5]): 107%; T/C (L1210 [24]): 103%; T/C (L1210 [6]): 136%
16 | NC(=O)NO [HYDROXYUREA] | 500 µM | 2500 mg/kg | 162% | 
17 | O=C(NO)c1ccc(O)cc1O | 250 µM | 500 mg/kg | 142% | 
18 | Nc1ccc(C(=O)NO)c(O)c1 | 200 µM | 1000 mg/kg | 115% | 
